Data from ChEMBL document CHEMBL4376814, “Novel cyclin-dependent kinase 9 (CDK9) inhibitor with suppression of cancer stemness activity against non-small-cell lung cancer” (Eur J Med Chem, 2019).
Calls of active or inactive are those of the source. The calls are words filed in the database; no cut-off is given here.

Experiments:
[1] = target: G protein-coupled receptor kinase 5 (Homo sapiens) (UniProt P34947); assay: Inhibition of recombinant full-length human GRK5 at 1 uM using casein as substrate measured after 40 mins in presence of [gamma33P]ATP by scintillation counting method relative to control
NCI-H1299 [2] = assay: Induction of apoptosis in human H1299 cells assessed as increase in Bim level at 0.25 to 1 uM after 24 hrs by Western blot analysis; type: functional, cell-based
Procedure, shortened: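 A549 or H1299 cells exposed to the indicated concentrations for 24 h. Protein extracts then immunoblotted for apoptosis-pathway proteins (Bcl2, Bim, cleaved caspase 3).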

Homo sapiens [3] = species: Homo sapiens; assay: Inhibition of recombinant full-length human PI3K p110alpha/p65alpha (1 to 571 residues) at 1 uM using phosphatidylinositol-4, 5-bisphosphate as substrate measured after 40 mins by HTRF assay relative to control
Procedure, shortened: (§1)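 Single-point inhibition at 1 µM was measured in the Eurofins KinaseProfiler panel. Values are the mean of two independent experiments.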

[4] = target: Receptor-interacting serine/threonine-protein kinase 1 (Homo sapiens) (UniProt Q13546); assay: Inhibition of human RIPK1 (8 to 322 residues) at 1 uM using myelin basic protein as substrate measured after 120 mins in presence of [gamma33P]ATP by scintillation counting method relative to control
Procedure, shortened: (§2)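 Percent inhibition of kinase activity at a single compound concentration, measured by the outsourced Eurofins KinaseProfiler panel. Values are the mean of two independent experiments.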

A549 [5] = assay: Antiproliferative activity against human A549 cells assessed as inhibition of cell viability after 72 hrs by CCK-8 assay; type: functional, cell-based; conditions: A549, 72 h
Procedure, shortened: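 Cells kept at 37 °C, 5% CO2 in DMEM or RPMI-1640 with 10% FBS and 1% penicillin/streptomycin, then seeded at 3000 cells/well (adherent) or 10,000 cells/well (suspension). Exposed to a range of concentrations for 72 h. CCK-8 added for 1-4 h before reading A450. […] Three independent experiments.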

[6] = system: Phosphorylase b kinase gamma catalytic chain, liver/testis isoform (Homo sapiens), P15735 [F290L]; assay: Inhibition of recombinant human PhKG2 F290L mutant (1 to 301 residues) at 1 uM using KKLNRTLSFAEPG as substrate measured after 40 mins in presence of [gamma33P]ATP by scintillation counting method relative to control
[7] = target: Testis-specific serine/threonine-protein kinase 1 (Homo sapiens) (UniProt Q9BXA7); assay: Inhibition of recombinant full-length human TSSK1 at 1 uM using KKKVSRSGLYRSPSMPENLNRPR as substrate measured after 40 mins in presence of [gamma33P]ATP by scintillation counting method relative to control
[8] = target: Misshapen-like kinase 1 (Homo sapiens) (UniProt Q8N4C8); assay: Inhibition of recombinant human MINK (1 to 310 recombinant) at 1 uM using myelin basic protein as substrate measured after 40 mins in presence of [gamma33P]ATP by scintillation counting method relative to control
[9] = target: Inhibitor of nuclear factor kappa-B kinase subunit alpha (Homo sapiens) (UniProt O15111); assay: Inhibition of human full length recombinant IKKalpha at 1 uM using peptide as substrate incubated for 40 mins in presence of [gamma-33P]ATP at Km concentration by radiometric assay relative to control
A549 [10] = assay: Induction of apoptosis in human A549 cells assessed as viable cells at 0.5 uM after 48 hrs by AnnexinV-FITC/PI staining-based flow cytometric analysis (reference value: 88.8%); type: functional; conditions: A549, 48 h, read-out: Activity
[11] = target: Interleukin-1 receptor-associated kinase 1 (Homo sapiens) (UniProt P51617); conditions: 1 uM
[12] = Toxicity in Balb/c mouse xenografted with human H1299 cells assessed as effect on body weight at 20 to 80 mg/kg, po administered for 21 days and measured daily […]; type: organism-based; conditions: in vivo, 504 h
A549 [13] = assay: Induction of apoptosis in human A549 cells assessed as late apoptotic cells at 0.25 uM after 48 hrs by AnnexinV-FITC/PI staining-based flow cytometric analysis (reference value: 7.66%); type: functional
[14] = system: Tyrosine-protein kinase BTK (Homo sapiens), Q06187 [R28H]; assay: Inhibition of full-length recombinant human BTK R28H mutant at 1 uM using LSNLYHQGKFLQTFCGSPLYRRR as substrate measured after 40 mins in presence of [gamma33P]ATP by scintillation counting method relative to control; procedure, shortened: as §1
CDK9/cyclin T1 = CDK9/cyclin T1 (Homo sapiens, UniProt P50750); assay: Inhibition of recombinant full-length human CDK9/cyclinT1 using KTFCGTPEYLAPEVRREPRILSEEEQEMFRDFDYIADWC peptide as substrate measured after 40 mins in presence of [gamma33P]ATP by scintillation counting method; type: protein-complex assay
Procedure, shortened: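 IC50 against CDK9/cyclin T1, determined by the outsourced Eurofins KinaseProfiler service. Values are the mean of two independent experiments.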

NCI-H1299 [15] = assay: Induction of apoptosis in human H1299 cells assessed as necrotic cells at 0.5 uM after 48 hrs by AnnexinV-FITC/PI staining-based flow cytometric analysis (reference value: 0.9%); type: functional
[16] = target: Casein kinase 2 (Homo sapiens) (UniProt P67870+P68400+P19784+Q8NEV1); assay: Inhibition of human CK2 at 1 uM relative to control; type: protein assay; procedure, shortened: as §2
[17] = target: Ephrin type-A receptor 1 (Homo sapiens) (UniProt P21709); assay: Inhibition of recombinant human EphA1 (568 to end residues) at 1 uM using KKKSPGEYVNIEF as substrate measured after 40 mins in presence of [gamma33P]ATP by scintillation counting method relative to control
Homo sapiens [18] = species: Homo sapiens; assay: Inhibition of recombinant full-length human PI3K p120gamma R459Q mutant at 1 uM using phosphatidylinositol-4, 5-bisphosphate as substrate measured after 40 mins by fluorescence assay relative to control
A549 [19] = assay: Downregulation of cyclin T1 expression in human A549 cells at 0.25 to 1 uM after 24 hrs by Western blot analysis; type: functional, cell-based
Procedure, shortened: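 A549 and H1299 cells treated for 24 h with serial dilutions alongside a DMSO control. Protein extracts resolved and immunoblotted.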

[20] = target: Serine/threonine-protein kinase PAK 4 (Homo sapiens) (UniProt O96013); assay: Inhibition of recombinant human PAK4 (295 to end residues) at 1 uM using myelin basic protein as substrate measured after 40 mins in presence of [gamma33P]ATP by scintillation counting method relative to control
[21] = target: Serine/threonine-protein kinase pim-1 (Homo sapiens) (UniProt P11309); assay: Inhibition of recombinant full-length human Pim-1 at 1 uM using KKRNRTLTV as substrate measured after 40 mins in presence of [gamma33P]ATP by scintillation counting method relative to control
[22] = target: Tyrosine-protein kinase CSK (Homo sapiens) (UniProt P41240); assay: Inhibition of recombinant full-length human CSK at 1 uM using poly(Glu, Tyr) 4:1 as substrate measured after 40 mins in presence of [gamma33P]ATP by scintillation counting method relative to control; procedure, shortened: as §1
Sequence of Tyrosine-protein kinase CSK (Homo sapiens) (P41240 2-450 limits assumed): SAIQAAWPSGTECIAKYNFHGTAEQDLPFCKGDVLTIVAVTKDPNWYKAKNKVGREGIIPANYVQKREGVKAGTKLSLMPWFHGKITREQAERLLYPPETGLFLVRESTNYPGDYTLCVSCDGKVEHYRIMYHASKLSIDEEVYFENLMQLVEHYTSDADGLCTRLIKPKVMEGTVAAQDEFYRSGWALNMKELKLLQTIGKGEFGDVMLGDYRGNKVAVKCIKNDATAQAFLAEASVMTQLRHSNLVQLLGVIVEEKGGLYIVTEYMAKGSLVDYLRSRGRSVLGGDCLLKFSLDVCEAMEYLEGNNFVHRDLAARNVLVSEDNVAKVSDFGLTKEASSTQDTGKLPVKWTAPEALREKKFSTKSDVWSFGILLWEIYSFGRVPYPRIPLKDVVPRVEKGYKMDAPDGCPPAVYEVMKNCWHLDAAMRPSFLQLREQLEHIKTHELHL

Sequence of Serine/threonine-protein kinase PAK 4 (Homo sapiens) (O96013 whole entry, looked up): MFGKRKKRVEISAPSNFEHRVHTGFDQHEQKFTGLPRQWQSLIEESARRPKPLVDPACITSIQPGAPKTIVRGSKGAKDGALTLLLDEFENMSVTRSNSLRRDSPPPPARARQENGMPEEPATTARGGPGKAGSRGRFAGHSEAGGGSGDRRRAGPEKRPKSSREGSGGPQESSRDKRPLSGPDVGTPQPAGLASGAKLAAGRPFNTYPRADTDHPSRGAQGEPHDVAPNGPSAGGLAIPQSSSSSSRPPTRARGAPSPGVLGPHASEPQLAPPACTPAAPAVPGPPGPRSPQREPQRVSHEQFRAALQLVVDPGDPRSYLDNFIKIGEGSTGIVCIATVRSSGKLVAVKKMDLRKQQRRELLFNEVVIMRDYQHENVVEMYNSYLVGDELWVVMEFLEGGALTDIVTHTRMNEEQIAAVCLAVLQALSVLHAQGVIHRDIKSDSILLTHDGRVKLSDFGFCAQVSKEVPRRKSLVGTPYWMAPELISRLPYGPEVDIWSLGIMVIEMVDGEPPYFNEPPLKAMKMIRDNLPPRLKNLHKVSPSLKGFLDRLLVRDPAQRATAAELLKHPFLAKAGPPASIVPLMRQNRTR
Sequence of Interleukin-1 receptor-associated kinase 1 (Homo sapiens) (P51617 whole entry, looked up): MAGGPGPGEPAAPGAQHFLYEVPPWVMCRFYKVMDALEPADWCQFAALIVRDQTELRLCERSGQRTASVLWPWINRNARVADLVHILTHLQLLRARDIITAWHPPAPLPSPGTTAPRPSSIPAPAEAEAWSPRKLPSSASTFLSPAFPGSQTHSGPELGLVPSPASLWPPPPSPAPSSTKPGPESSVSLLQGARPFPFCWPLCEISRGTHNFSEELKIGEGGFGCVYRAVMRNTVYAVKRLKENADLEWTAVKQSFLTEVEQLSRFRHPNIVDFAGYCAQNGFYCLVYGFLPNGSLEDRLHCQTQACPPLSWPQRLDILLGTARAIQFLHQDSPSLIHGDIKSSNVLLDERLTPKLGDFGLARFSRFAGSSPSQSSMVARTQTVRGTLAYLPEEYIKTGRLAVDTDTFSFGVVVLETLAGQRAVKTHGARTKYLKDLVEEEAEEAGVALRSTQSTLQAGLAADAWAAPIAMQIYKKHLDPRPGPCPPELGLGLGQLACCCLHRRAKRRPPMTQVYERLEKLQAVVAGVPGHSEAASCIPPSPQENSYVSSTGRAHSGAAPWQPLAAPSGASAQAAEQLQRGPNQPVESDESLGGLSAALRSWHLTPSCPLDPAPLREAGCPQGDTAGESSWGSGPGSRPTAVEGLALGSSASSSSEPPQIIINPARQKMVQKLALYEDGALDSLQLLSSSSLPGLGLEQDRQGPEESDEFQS
Sequence of Receptor-interacting serine/threonine-protein kinase 1 (Homo sapiens) (Q13546 whole entry, the tested form may be a part): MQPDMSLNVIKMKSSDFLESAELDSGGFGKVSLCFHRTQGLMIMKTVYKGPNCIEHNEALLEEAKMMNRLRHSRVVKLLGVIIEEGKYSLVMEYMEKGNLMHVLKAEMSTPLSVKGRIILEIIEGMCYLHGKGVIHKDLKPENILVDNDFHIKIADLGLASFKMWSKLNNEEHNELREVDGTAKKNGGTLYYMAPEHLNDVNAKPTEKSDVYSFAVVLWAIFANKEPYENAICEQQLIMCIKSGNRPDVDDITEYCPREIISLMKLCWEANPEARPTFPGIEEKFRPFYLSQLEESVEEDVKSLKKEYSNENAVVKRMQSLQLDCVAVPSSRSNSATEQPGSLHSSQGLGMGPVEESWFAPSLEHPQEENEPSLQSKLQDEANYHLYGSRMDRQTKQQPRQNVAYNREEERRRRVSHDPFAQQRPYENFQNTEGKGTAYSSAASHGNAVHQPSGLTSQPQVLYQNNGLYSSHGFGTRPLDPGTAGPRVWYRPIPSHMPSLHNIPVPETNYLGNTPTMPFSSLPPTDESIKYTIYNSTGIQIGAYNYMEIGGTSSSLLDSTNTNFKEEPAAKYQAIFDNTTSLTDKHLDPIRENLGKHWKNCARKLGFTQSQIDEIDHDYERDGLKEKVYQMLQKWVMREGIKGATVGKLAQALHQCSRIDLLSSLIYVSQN
Sequence of Inhibitor of nuclear factor kappa-B kinase subunit alpha (Homo sapiens) (O15111 whole entry): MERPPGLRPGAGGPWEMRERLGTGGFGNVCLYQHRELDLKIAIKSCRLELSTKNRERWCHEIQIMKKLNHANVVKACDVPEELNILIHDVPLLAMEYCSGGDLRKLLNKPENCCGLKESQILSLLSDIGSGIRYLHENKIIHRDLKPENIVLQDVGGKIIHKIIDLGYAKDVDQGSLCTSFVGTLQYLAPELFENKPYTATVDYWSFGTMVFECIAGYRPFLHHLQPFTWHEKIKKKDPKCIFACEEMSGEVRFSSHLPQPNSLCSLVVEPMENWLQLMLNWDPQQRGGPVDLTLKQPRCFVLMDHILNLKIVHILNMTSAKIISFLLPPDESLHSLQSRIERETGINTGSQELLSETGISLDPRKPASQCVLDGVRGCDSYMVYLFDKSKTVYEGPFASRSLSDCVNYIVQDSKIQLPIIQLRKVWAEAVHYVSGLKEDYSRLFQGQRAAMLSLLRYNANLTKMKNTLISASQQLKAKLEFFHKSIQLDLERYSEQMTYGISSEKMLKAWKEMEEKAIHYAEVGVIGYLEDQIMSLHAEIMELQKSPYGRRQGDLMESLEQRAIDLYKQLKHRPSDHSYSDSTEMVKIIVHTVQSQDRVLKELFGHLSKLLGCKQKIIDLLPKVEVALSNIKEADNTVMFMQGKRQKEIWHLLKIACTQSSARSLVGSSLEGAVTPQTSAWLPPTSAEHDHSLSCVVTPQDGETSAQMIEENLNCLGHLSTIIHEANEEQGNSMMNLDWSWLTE
Sequence of Phosphorylase b kinase gamma catalytic chain, liver/testis isoform (Homo sapiens), P15735 [F290L] (P15735 whole entry F290L, the tested form may be a part, canonical isoform): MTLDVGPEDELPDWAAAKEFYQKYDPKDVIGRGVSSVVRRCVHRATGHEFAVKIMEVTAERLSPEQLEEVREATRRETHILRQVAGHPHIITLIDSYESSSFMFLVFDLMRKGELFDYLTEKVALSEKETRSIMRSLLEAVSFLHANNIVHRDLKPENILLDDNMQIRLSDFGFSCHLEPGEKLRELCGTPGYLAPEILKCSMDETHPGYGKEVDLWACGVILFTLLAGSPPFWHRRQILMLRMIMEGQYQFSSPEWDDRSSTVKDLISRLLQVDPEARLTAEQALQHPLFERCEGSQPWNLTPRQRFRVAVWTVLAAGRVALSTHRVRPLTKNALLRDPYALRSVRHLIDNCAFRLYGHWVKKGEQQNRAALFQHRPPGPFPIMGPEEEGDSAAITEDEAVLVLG
Sequence of Ephrin type-A receptor 1 (Homo sapiens) (P21709 whole entry): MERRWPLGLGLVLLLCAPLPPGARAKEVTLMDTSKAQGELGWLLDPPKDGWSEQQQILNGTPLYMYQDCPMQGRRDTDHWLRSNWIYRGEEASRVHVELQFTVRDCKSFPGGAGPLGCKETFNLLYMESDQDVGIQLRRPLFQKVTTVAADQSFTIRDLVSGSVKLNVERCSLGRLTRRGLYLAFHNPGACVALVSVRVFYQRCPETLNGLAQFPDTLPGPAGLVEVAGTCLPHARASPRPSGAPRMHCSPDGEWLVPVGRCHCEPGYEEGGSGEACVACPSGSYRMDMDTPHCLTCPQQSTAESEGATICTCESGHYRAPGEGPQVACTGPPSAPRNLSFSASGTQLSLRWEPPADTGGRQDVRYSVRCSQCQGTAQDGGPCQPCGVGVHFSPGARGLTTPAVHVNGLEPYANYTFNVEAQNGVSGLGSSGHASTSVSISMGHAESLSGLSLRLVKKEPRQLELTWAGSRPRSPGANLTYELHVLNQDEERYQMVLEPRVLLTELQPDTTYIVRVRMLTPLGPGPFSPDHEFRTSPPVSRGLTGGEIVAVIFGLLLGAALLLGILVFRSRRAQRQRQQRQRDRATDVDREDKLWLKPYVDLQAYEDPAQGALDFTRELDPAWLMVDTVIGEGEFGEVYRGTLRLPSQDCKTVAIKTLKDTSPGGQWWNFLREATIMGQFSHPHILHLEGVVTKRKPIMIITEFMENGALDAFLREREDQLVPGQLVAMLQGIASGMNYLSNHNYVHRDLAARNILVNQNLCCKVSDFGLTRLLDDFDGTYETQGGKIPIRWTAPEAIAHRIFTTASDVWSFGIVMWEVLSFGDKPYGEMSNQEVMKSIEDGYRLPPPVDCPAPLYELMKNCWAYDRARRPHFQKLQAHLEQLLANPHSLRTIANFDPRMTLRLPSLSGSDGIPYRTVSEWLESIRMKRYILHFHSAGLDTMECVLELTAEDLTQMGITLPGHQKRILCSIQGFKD
Sequence of Serine/threonine-protein kinase pim-1 (Homo sapiens) (P11309 whole entry, looked up): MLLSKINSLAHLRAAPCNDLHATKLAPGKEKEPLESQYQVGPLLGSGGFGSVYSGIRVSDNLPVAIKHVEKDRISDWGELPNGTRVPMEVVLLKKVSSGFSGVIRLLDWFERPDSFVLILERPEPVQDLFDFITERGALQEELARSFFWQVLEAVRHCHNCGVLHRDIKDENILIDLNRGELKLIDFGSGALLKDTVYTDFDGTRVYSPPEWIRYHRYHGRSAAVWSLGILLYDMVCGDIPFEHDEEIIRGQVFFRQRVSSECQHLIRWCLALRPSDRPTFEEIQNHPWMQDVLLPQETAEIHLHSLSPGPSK

CN(C)C(=O)c1cc2cnc(Nc3ccc(NC(=O)CCCCCCCN=C=S)cc3)nc2n1C1CCCC1
inhibition [1]: -2%
Activity (NCI-H1299 [2]): Active
inhibition (Homo sapiens [3]): 1%
inhibition [4]: 37%
IC50 (A549 [5]): 450 nM
inhibition [6]: 28%
inhibition [7]: 7%
inhibition [8]: 39%
inhibition [9]: -1%
viability at 0.5 µM (A549 [10]): 78.8%
inhibition [11]: 98%
Activity [12]: Non-Toxic
Activity (A549 [13]): 14.5%
inhibition [14]: 1%
IC50 (CDK9/cyclin T1): 11 nM
Activity (NCI-H1299 [15]): 1.11%
inhibition [16]: 4%
inhibition [17]: 44%
inhibition (Homo sapiens [18]): 14%
Activity (A549 [19]): Active
inhibition [20]: 10%
inhibition [21]: 8%
inhibition [22]: 1%
